In ChEMBL document CHEMBL4823318, “Kinetic and structural investigations of novel inhibitors of human epithelial 15-lipoxygenase-2” (Bioorg Med Chem, 2021):

Tests used:
Homo sapiens [1] = organism: Homo sapiens; experiment: Selectivity ratio of IC50 for inhibition of human 15-LOX-1 to IC50 for inhibition of human 15-LOX-2
Method in brief: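 h15-LOX-1 (~60 nM total protein) was run at 23 °C, stirred, in 25 mM HEPES pH 7.5, 0.01% Triton X-100 and 10 μM AA. Diene product was read at 234 nm. Inhibition at 25 μM inhibitor was taken against the DMSO rate, in duplicate.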

Homo sapiens [2] = organism: Homo sapiens; experiment: Selectivity ratio of IC50 for inhibition of human 12-LOX to IC50 for inhibition of human 15-LOX-2
Method in brief: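 Conjugated diene formation was followed at 234 nm. Rates were compared with the DMSO control at a single 25 μM inhibitor concentration, in duplicate.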

[3] = target: T1, Polyunsaturated fatty acid lipoxygenase ALOX15B (Homo sapiens) (UniProt O15296); experiment: Uncompetitive inhibition of human 15-LOX-2 assessed as equilibrium dissociation constant from secondary site by measuring 15-HpETE by Dixon plots and Dixon replots analysis
T1 sequence (whole entry): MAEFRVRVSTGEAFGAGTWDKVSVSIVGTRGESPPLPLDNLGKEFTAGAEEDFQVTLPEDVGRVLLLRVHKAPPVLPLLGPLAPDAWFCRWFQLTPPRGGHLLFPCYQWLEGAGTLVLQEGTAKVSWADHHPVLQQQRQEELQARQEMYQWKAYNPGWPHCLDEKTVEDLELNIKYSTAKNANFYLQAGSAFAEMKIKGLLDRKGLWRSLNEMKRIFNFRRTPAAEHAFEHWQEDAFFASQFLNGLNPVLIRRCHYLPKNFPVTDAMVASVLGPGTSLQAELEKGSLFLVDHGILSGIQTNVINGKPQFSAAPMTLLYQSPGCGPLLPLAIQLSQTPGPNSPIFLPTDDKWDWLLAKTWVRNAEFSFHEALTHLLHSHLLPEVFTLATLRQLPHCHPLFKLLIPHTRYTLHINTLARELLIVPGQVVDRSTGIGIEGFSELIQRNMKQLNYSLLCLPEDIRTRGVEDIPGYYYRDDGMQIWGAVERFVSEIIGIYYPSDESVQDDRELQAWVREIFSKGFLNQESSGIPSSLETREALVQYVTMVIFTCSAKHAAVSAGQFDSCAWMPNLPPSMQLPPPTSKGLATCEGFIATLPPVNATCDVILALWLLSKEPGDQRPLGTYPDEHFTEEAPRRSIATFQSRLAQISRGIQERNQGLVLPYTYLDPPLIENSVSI
Method in brief: (§1)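 Steady-state kinetics with h15-LOX-2 at 23 °C in stirred 25 mM HEPES pH 7.5, 0.01% Triton X-100, with 0.7–20 μM AA, reaction started by adding enzyme. Initial rates at varied inhibitor levels were fit to Henri-Michaelis-Menten for Vmax and Km. Slopes from Dixon plots (1/v vs [I]) were replotted against 1/[S]. Kic = (Km/Vmax)/replot slope; Kiu = (1/Vmax)/replot y-intercept.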

[4] = target: T2, Polyunsaturated fatty acid lipoxygenase ALOX8 (Mus musculus, UniProt O35936); experiment: Inhibition of mouse 15-LOX2 assessed as enzymatic rate using arachidonic acid as substrate by UV/Vis spectrophotometric analysis
T2 sequence (O35936 whole entry): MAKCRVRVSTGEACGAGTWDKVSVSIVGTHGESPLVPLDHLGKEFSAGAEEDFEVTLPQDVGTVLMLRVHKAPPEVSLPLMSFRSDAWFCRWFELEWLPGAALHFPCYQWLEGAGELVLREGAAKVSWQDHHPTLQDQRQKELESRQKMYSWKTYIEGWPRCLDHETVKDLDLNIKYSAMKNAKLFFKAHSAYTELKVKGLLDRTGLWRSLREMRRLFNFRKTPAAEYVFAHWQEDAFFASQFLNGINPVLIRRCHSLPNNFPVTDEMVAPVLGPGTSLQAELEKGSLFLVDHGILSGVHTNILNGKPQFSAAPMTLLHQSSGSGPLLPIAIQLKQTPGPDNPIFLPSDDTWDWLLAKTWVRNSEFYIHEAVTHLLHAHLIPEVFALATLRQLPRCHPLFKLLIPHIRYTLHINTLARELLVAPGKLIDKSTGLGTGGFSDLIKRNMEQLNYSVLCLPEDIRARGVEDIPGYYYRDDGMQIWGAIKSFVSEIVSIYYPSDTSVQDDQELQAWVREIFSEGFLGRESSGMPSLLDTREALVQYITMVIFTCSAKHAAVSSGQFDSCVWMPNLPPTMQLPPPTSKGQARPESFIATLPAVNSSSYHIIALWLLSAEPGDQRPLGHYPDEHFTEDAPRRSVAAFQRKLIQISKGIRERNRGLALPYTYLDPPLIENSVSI

[5] = target: T1, Polyunsaturated fatty acid lipoxygenase ALOX15B (Homo sapiens); experiment: Competitive inhibition of human 15-LOX-2 assessed as equilibrium dissociation constant from catalytic site by measuring 15-HpETE by Dixon plots and Dixon replots analysis; method in brief: as §1
Homo sapiens [6] = organism: Homo sapiens; experiment: Selectivity ratio of IC50 for inhibition of human COX2 to IC50 for inhibition of human 15-LOX-2
Method in brief: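 Ovine COX-1 or human recombinant COX-2 (~3 μg) was used in 0.1 M Tris-HCl pH 8.0 with 5 mM EDTA, 2 mM phenol and 1 μM hemin at 37 °C. Inhibitor was preincubated with enzyme for 5 min, then ~100 μM AA was added. O2 consumption was recorded with an oxygen electrode, and rates were compared to the DMSO control, in duplicate.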

HEK-293T = experiment: Cytotoxicity against human HEK293T cells expressing human 15-LOX-2 at 10 uM measured after 1 hr by cell survival assay; assay type: cell-based
Method in brief: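 HEK293T cells stably overexpressing h15-LOX-2 were kept in MEM with 10% FBS, 2 mM glutamine, penicillin/streptomycin and 640 ug/ml G418. Cells were exposed to 0.2% DMSO, 10 μM or 20 μM inhibitor for 1 h. Medium was then replaced and cells were checked daily for death.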

[7] = target: Prostaglandin G/H synthase 1 (Ovis aries) (UniProt P05979); experiment: Inhibition of ovine COX-1 assessed as enzymatic rate using arachidonic acid as substrate by oxygen electrode measurement of oxygen consumption
Homo sapiens [8] = organism: Homo sapiens; experiment: Selectivity ratio of IC50 for inhibition of human 5-LOX to IC50 for inhibition of human 15-LOX-2
Homo sapiens [9] = organism: Homo sapiens; experiment: Selectivity ratio of IC50 for inhibition of ovine COX1 to IC50 for inhibition of human 15-LOX-2

SMILES	Ratio IC50 (Homo sapiens [1])	Ratio IC50 (Homo sapiens [2])	Kiuc [3] [µM]	IC50 [4] [µM]	Kic [5] [µM]	Ratio IC50 (Homo sapiens [6])	Activity (HEK-293T)	IC50 [7] [µM]	Ratio IC50 (Homo sapiens [8])	Ratio IC50 (Homo sapiens [9])
CCc1ccc(CSc2nccn2-c2ccccc2)cc1	> 50	> 50	3.4	> 50	0.9	> 50	Non-Toxic	> 100	> 50	> 50
FC(F)(F)c1ccc(CSc2nccn2-c2ccccc2)cc1	> 50	> 50		> 50	0.7	> 50	Non-Toxic	> 100	> 50	> 50
Cc1ccc(CSc2ncn(-c3ccccc3)n2)cc1							Non-Toxic			
Brc1ccc(CSc2nccn2-c2ccccc2)cc1				> 50			Non-Toxic	> 100		
